# Screening results as filed in PubChem BioAssay.
# An excerpt weighted towards active compounds, which were near 0.86% of everything screened.
# APJ agonist: agonists of human APJ apelin receptor | P35414 | CHO-K1 APJ PathHunter beta-arrestin, luminescence; 0% DMSO wells, 100% apelin | activation, % at 20 µM | 330,000 tested, 0.11% active;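 active means activation more than six SD over the plate average, tested at 20 µM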;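 further: 0% = DMSO alone and 100% = apelin-13 at 10 nM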
#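 system = engineered CHO-K1 APJ arrestin reporter cells | input = 1000 cells per well | timing = overnight seeding, 90 min compound at 25 °C, 1 h detection | measured by = enzyme-fragment complementation luminescence | read-out = beta-arrestin recruitment to APJ as agonist activity, luminescent signal | control set = negative DMSO alone, positive Apelin-13 at 10 nM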
# APJ antagonist: blocks the human apelin receptor APJ; P35414; 330,000 tested, 0.32% active; AID 2521; CHO-K1 APJ beta-arrestin complementation, luminescence; inhibition, % at 20 µM;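 active means inhibition above about 40% at 20 µM, limit read from the data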;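 further: cells challenged with 10 nM apelin-13 agonist together with compound; plate controls were apelin-13 plus DMSO wells for no effect and DMSO wells lacking apelin-13 for full effect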
# CCR6 antag: antagonists of human CCR6 receptor | CHO-K1 CCR6 PathHunter beta-arrestin, luminescence, CCL20-stimulated | P51684 | 340,000 tested, 0.49% active | inhibition, % at 20 µM | AID 493098;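 active means compounds whose inhibition of the agonist-driven luminescence signal at 20 µM reaches about 50%, limit read from the data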;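 further: cells stimulated with CCL20 at 14 nM final; plate controls were DMSO with CCL20 for no effect and DMSO without agonist for full effect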
# CXCR6 inh: inhibitors of human CXCR6 receptor; O00574; CHO-K1 PathHunter CXCR6 beta-arrestin, luminescence; inhibition, % at 20 µM; 360,000 tested, 0.36% active; in the data active means inhibition above about 34%, passing the limit was not always enough;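 further: antagonist mode with CXCL16 agonist at 10 nM final; 0% = 10 nM CXCL16 with DMSO and 100% = unstimulated wells without agonist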
# Target sequence (O00574 whole entry, looked up): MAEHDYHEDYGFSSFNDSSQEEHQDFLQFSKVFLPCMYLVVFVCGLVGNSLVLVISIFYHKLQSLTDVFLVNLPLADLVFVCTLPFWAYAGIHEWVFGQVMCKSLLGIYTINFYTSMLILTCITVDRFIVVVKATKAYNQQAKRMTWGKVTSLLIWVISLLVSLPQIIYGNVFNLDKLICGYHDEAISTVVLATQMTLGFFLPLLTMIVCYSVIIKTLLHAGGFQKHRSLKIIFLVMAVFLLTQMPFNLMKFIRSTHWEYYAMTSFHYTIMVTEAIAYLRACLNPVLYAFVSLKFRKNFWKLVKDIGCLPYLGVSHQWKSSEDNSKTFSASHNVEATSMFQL
# DAGLB inh: diacylglycerol lipase beta (human) inhibition | AID 504411 | HEK293T DAGLB membrane lysate, EnzChek fluorogenic substrate | inhibition, % at 5.17 µM | 340,000 tested, 0.059% active | Q8NCG7; in the data active means inhibition above about 34%;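 further: 0% = enzyme with vehicle and 100% = wells lacking enzyme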
# iPSC survival up: enhancers of human iPSC single-cell survival | hiPSC single-cell survival, ATPlite luminescence; 100% = ROCK inhibitor wells, 0% = DMSO | survival enhancement, % at 20 µM | 360,000 tested, 0.044% active | AID 602274; in the data active means survival enhancement above about 18%;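 further: cells exposed to compounds for 16 hours before the ATP read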
# APJ antag confirm: confirmation of human APJ apelin receptor antagonists | shares compounds with APJ antagonist | APJ beta-arrestin recruitment, luminescence, antagonist mode | inhibition, % at 20 µM | 950 tested, 66% active | AID 2766; in the data active means inhibition above about 50%
# * marks the source's active call; other numbers are inactive results; . = no result shown.
SMILES,APJ agonist,APJ antagonist,CCR6 antag,CXCR6 inh,DAGLB inh,iPSC survival up,APJ antag confirm
Nc1c(C(=O)NCc2ccco2)c2nc3ccccc3nc2n1CCc1ccc(F)cc1,-10,55*,-4,6,5,3,-12
Cc1ccc2nsnc2c1NC(=O)Cc1ccc(Cl)cc1,-5,45*,19,8,-2,0,47
COc1ccccc1CNS(=O)(=O)c1ccc2c(c1)N(C(C)=O)CCO2,-1,-10,12,3,1,-1,.
O=C1NC(c2ccccc2)=C(c2ccccc2)C1=O,.,.,5,2,2,2,.
CCn1cc(S(=O)(=O)Nc2cccnc2)cn1,6,45*,-3,-1,-3,0,22
O=C1NC(=S)N/C1=C/c1cccc([N+](=O)[O-])c1O,-11,43*,46,44*,4,-2,79*
CNC(=O)c1nnsc1S(=O)(=O)c1ccc(Cl)cc1,-3,47*,77*,64*,-4,15,70*
Cc1cc(C)c(NC(=O)COC(=O)c2cccc3c2C(=O)c2ccccc2C3=O)c(C)c1,6,-11,15,-1,0,-1,.
Cc1ccc(N=C2C(=O)Nc3c(C)cccc32)cc1,-9,43*,58*,18,1,2,95*
Cc1ccc(O)c(-c2cc(C(=O)NCc3ccc4c(c3)OCO4)[nH]n2)c1,-4,45*,11,-5,2,-2,-3
CCOCCCN1C(=O)CN(C2CCCCC2)C(=O)C1c1ccc(OC)c(OC)c1 (stereo not drawn),-2,40,0,2,-1,-2,6
O=[N+]([O-])c1c(NCCCO)cc(Sc2nc3ccccc3s2)c2nonc12,-7,76*,115*,97*,-3,-1,117*
COc1ccc2[nH]c(CN3CCC(CO)(CCOc4ccccc4)CC3)c(C)c2c1,-1,-49,4,-2,-1,-1,.
Cc1ccc(/C=C2/NC(=O)N(Cc3ccccc3)C2=O)o1,-9,61*,13,8,1,-2,37
CN1/C(=C\C=C2/SC(=S)N(CC(=O)O)C2=O)C(C)(C)c2ccccc21,-11,51*,59*,45*,-88,0,93*
Cc1ccc(NC(=O)C/C(N)=N/OC(=O)Nc2cccc(C)c2)cc1,9,-137,-18,-34,-1,0,.
C=CCSC(=S)Nc1c(C)n(C)n(-c2ccccc2)c1=O,-2,47*,18,4,0,0,21
CCC(=O)N1CCN(c2ccccc2NC(=O)COc2ccccc2Cl)CC1,-9,52*,51*,43*,-1,2,61*
CCCc1c(-c2cccc(Cl)c2)ncn1CCc1ccccc1OC,.,.,.,-2,.,-1,.
CCN(CC)CCNC(=O)C(=O)Nc1cc2c3c(c1)CCC(=O)N3CCC2,-1,12,20,7,2,-1,.
N#Cc1c(N)n(CCc2ccc(F)cc2)c2nc3ccccc3nc12,-1,65*,20,14,-1,-1,-7
O=C1ON=C(c2ccccc2)/C1=C/c1ccccc1,4,5,8,-2,2,-1,.
COc1cc(C(=O)N2CCN(c3cccc(C)c3C)CC2)cc(OC)c1OC,-4,50*,-2,4,0,-2,5
Cc1ccc(CNC(=O)c2cc(-c3cc(C)cc(C)c3O)n[nH]2)cc1,-1,2,8,-4,-3,1,.
CCCOc1ccc(/C=C2/C(=O)ON=C2C)cc1OCC,4,5,1,-5,-1,0,.
O=S(=O)(N/N=C\c1ccc(-c2ccccc2Cl)o1)c1ccccc1,-12,59*,46,16,-1,0,59*
